The term IC50 denotes the point on the concentration scale where inhibition reaches its midpoint. Read a high IC50 as weaker potency in that assay. As usually defined, the inhibition is the drop in the measured response relative to a control, in per cent.

One test deals with AMPK alpha1/alpha2 (Homo sapiens, UniProt P54646+Q13131). In words: Inhibition of AMPKalpha1/2 in human HeLa cells lysate pre incubated for 15 mins followed by ADP acyl phosphate probe addition and measured after 10 mins by LC-MS/MS analysis. The class given is subcellular. Put shortly:
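HeLa cell lysates (5 mg/mL total protein) were preincubated with inhibitor at 0, 0.8, 2, 10 or 50 μM for 15 min. ATP or ADP acylphosphate probe was then added (5 μM final) for 10 min, and reactions were stopped with urea. Up to four fragment ions per kinase probe-peptide were quantified by targeted MS. % inhibition was taken relative to untreated lysate. Run in duplicate.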

Test [1] deals with Casein kinase I isoform alpha (Homo sapiens, UniProt P48729). Nature of the test: Inhibition of CK1alpha in human HeLa cells lysate pre incubated for 15 mins followed by ATP acyl phosphate probe addition and measured after 10 mins by LC-MS/MS analysis. The class given is subcellular.
Test [2] has as its target Cyclin-dependent kinase 2 (Homo sapiens, UniProt P24941). Nature of the test: Inhibition of CDK2 K1 site in human HeLa cells lysate pre incubated for 15 mins followed by ATP acyl phosphate probe addition and measured after 10 mins by LC-MS/MS analysis. The class given is subcellular. Put shortly:
(§1)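 KiNativ profiling in HeLa lysate (5 mg/mL total protein). Lysate incubated 15 min with inhibitor at 50, 10, 2, 0.8 or 0 μM. ATP or ADP acylphosphate probe then added (5 μM final) and reacted 10 min. Reaction stopped with urea and analysed by targeted MS, using up to four fragment ions per kinase peptide-probe conjugate. % inhibition taken against untreated lysate. Run in duplicate.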

The target in test [3] is Serine/threonine-protein kinase 3 (Homo sapiens, UniProt Q13188). Nature of the test: Inhibition of MST2 in human HeLa cells lysate pre incubated for 15 mins followed by ADP acyl phosphate probe addition and measured after 10 mins by LC-MS/MS analysis. The class given is subcellular.
Test [4] deals with Tyrosine-protein kinase receptor UFO (Homo sapiens, UniProt P30530). In words: Inhibition of AXL in human HeLa cells lysate pre incubated for 15 mins followed by ADP acyl phosphate probe addition and measured after 10 mins by LC-MS/MS analysis. The class given is subcellular. In short, it runs like this: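 KiNativ-type profiling in HeLa lysate (5 mg/mL total protein). Lysate preincubated 15 min with inhibitor at 50, 10, 2, 0.8 or 0 μM, then ATP or ADP acylphosphate probe added (5 μM final) for 10 min. Reaction stopped with urea and analysed by targeted MS, using up to four fragment ions per kinase peptide-probe conjugate. % inhibition calculated against untreated lysate. Duplicate reactions.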

Test [5] deals with 1-phosphatidylinositol 3-phosphate 5-kinase (Homo sapiens, UniProt Q9Y2I7). Nature of the test: Inhibition of PIP5K3 in human HeLa cells lysate pre incubated for 15 mins followed by ATP acyl phosphate probe addition and measured after 10 mins by LC-MS/MS analysis. The class given is subcellular.
The target in test [6] is Cyclin-dependent kinase 10 (Homo sapiens, UniProt Q15131). Nature of the test: Inhibition of CDK10 in human HeLa cells lysate pre incubated for 15 mins followed by ATP acyl phosphate probe addition and measured after 10 mins by LC-MS/MS analysis. The class given is subcellular. In short, it runs like this: as §1
The target of test [7] is T1, Mixed lineage kinase domain-like protein (Homo sapiens) (UniProt Q8NB16).
T1 sequence (whole entry): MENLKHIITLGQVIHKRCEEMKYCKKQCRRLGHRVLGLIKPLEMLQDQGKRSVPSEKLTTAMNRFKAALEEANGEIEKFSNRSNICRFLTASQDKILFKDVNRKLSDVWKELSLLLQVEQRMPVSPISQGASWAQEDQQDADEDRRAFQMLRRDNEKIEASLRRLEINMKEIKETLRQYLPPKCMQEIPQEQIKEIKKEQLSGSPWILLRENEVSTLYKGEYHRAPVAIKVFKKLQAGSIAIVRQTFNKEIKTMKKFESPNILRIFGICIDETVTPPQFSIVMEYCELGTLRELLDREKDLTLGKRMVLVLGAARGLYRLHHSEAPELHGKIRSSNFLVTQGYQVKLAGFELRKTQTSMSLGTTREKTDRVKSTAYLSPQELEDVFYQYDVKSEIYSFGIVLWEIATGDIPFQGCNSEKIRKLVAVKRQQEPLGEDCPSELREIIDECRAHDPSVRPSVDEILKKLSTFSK
Nature of the test: Inhibition of MLKL in human HeLa cells lysate at 10 uM pre incubated for 15 mins followed by ADP acyl phosphate probe addition and measured after 10 mins by LC-MS/MS analysis relative to control. The class given is subcellular. The conditions noted are these: time 25.0 min.

The next test addresses Insulin receptor (Homo sapiens, UniProt P06213). In words: Inhibition of INSR in human HeLa cells lysate pre incubated for 15 mins followed by ADP acyl phosphate probe addition and measured after 10 mins by LC-MS/MS analysis. The class given is subcellular.
The target in test [8] is T2, Dual specificity mitogen-activated protein kinase kinase 6 (Homo sapiens) (UniProt P52564).
T2 sequence (whole entry): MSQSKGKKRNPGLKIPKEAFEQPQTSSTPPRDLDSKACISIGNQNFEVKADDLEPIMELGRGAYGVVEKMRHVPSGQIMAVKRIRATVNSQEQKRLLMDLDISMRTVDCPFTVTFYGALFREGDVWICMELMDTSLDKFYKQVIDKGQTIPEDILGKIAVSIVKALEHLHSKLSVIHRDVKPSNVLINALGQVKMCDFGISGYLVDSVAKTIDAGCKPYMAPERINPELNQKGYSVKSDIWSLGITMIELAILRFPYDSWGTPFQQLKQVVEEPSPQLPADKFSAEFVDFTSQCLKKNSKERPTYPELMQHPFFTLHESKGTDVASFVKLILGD
In words: Inhibition of MAP2K6 in human HeLa cells lysate at 50 uM pre incubated for 15 mins followed by ADP acyl phosphate probe addition and measured after 10 mins by LC-MS/MS analysis relative to control. The class given is subcellular. The note with it: time 25.0 min.

Test [9] has as its target Serine/threonine-protein kinase D3 (Homo sapiens, UniProt O94806). Nature of the test: Inhibition of PKD3 in human HeLa cells lysate pre incubated for 15 mins followed by ADP acyl phosphate probe addition and measured after 10 mins by LC-MS/MS analysis. The class given is subcellular.
The target of test [10] is Mitogen-activated protein kinase kinase kinase 1 (Homo sapiens, UniProt Q13233). In words: Inhibition of MAP3K1 in human HeLa cells lysate pre incubated for 15 mins followed by ADP acyl phosphate probe addition and measured after 10 mins by LC-MS/MS analysis. The class given is subcellular.
Test [11] deals with Serine/threonine-protein kinase 24 (Homo sapiens, UniProt Q9Y6E0). In words: Inhibition of MST3 in human HeLa cells lysate at 10 uM pre incubated for 15 mins followed by ATP acyl phosphate probe addition and measured after 10 mins by LC-MS/MS analysis relative to control. The class given is subcellular. The note with it: time 25.0 min.
Test [12] concerns the target Ribosomal protein S6 kinase alpha-5 (Homo sapiens, UniProt O75582). Nature of the test: Inhibition of MSK1 domain 1 K1 site in human HeLa cells lysate at 2 uM pre incubated for 15 mins followed by ADP acyl phosphate probe addition and measured after 10 mins by LC-MS/MS analysis relative to control. The class given is subcellular. The conditions noted are these: time 25.0 min.

Test [13] has as its target Mitogen-activated protein kinase 7 (Mus musculus) (UniProt Q9WVS8). In words: Inhibition of BMK1 in pml null mouse MEF cells assessed as increase in p21 protein expression at 5 uM incubated for 16 hrs by Western blot analysis. The class given is cell-based. In short, it runs like this:
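Pml+/+ or Pml−/− MEFs treated ±5 μM inhibitor for 16 h. Lysates western blotted for p21, quantified by densitometry and normalized to GAPDH, relative to untreated Pml+/+ MEF set as 1. n = 3, ±SEM.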
In general terms: Immunoblotting shows a protein as a band on a membrane.

The source made the active and inactive calls. No cut-off for these calls is given here. A value given as a limit tells only on which side of the number the result lay.

Mitogen-activated protein kinase 7 (Mus musculus), sequence (Q9WVS8 whole entry): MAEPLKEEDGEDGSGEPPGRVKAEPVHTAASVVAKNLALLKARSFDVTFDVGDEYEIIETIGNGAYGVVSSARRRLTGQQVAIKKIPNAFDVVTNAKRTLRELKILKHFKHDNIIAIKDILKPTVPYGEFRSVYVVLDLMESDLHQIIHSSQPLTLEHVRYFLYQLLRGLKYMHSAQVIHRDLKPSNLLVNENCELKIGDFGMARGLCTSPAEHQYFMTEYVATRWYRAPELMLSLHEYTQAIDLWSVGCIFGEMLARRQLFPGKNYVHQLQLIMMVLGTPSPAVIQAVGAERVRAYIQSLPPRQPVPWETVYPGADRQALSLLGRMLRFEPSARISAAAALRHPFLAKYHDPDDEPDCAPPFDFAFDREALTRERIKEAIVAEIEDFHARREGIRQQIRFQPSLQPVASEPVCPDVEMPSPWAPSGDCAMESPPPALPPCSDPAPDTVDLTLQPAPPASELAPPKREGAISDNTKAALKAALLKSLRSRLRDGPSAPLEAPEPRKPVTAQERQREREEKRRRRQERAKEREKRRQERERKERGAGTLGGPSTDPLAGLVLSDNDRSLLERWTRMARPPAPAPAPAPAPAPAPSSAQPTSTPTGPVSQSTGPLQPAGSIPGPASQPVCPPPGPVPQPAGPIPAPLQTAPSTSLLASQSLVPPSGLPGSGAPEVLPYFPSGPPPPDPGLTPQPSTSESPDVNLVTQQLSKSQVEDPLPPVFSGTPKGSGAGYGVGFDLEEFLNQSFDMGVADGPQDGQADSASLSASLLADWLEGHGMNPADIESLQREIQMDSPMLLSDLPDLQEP
Tyrosine-protein kinase receptor UFO, sequence (P30530 whole entry, the tested form may be a part): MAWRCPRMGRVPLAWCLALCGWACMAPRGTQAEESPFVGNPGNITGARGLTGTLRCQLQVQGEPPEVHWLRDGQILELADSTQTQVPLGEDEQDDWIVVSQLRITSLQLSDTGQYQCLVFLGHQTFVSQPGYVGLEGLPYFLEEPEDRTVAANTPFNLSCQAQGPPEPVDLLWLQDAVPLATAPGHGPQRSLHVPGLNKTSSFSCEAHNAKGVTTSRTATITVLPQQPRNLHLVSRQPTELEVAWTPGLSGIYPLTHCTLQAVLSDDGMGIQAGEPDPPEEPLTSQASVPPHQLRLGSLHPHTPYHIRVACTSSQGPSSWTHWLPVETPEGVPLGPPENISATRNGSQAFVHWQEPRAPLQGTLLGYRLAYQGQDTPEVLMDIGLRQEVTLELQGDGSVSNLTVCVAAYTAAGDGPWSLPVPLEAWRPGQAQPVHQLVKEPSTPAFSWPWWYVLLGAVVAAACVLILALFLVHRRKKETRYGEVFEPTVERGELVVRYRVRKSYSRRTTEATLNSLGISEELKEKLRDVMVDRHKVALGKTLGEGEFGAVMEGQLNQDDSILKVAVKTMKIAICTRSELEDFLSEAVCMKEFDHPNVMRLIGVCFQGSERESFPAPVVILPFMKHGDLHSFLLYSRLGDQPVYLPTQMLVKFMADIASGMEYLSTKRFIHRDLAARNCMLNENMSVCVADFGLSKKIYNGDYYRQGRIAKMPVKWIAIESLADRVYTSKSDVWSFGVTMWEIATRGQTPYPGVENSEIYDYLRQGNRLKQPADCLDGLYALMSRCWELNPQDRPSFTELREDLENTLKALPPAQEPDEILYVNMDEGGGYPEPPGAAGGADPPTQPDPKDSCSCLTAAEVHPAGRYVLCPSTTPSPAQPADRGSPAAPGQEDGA
Ribosomal protein S6 kinase alpha-5, sequence (O75582 whole entry, looked up, the tested form may be a part): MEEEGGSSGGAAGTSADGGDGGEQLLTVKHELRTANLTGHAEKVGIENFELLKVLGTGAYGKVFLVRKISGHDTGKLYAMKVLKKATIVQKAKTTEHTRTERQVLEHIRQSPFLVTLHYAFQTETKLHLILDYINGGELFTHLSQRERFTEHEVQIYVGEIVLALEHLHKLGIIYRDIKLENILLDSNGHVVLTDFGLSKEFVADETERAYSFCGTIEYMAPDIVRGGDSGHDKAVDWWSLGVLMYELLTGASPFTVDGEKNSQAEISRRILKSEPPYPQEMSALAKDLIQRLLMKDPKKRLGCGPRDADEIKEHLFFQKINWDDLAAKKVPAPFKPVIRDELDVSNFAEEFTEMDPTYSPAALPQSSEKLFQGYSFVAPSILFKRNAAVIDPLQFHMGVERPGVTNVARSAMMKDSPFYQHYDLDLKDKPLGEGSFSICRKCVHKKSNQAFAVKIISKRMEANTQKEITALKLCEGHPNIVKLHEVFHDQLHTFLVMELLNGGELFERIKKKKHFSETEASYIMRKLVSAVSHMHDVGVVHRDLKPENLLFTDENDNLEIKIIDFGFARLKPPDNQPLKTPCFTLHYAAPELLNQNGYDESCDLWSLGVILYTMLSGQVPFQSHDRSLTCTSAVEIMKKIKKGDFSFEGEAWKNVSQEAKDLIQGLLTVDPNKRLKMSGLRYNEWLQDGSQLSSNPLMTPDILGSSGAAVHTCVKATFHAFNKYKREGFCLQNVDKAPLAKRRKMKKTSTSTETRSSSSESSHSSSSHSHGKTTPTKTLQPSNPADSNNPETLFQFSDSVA
1-phosphatidylinositol 3-phosphate 5-kinase, sequence (Q9Y2I7 whole entry): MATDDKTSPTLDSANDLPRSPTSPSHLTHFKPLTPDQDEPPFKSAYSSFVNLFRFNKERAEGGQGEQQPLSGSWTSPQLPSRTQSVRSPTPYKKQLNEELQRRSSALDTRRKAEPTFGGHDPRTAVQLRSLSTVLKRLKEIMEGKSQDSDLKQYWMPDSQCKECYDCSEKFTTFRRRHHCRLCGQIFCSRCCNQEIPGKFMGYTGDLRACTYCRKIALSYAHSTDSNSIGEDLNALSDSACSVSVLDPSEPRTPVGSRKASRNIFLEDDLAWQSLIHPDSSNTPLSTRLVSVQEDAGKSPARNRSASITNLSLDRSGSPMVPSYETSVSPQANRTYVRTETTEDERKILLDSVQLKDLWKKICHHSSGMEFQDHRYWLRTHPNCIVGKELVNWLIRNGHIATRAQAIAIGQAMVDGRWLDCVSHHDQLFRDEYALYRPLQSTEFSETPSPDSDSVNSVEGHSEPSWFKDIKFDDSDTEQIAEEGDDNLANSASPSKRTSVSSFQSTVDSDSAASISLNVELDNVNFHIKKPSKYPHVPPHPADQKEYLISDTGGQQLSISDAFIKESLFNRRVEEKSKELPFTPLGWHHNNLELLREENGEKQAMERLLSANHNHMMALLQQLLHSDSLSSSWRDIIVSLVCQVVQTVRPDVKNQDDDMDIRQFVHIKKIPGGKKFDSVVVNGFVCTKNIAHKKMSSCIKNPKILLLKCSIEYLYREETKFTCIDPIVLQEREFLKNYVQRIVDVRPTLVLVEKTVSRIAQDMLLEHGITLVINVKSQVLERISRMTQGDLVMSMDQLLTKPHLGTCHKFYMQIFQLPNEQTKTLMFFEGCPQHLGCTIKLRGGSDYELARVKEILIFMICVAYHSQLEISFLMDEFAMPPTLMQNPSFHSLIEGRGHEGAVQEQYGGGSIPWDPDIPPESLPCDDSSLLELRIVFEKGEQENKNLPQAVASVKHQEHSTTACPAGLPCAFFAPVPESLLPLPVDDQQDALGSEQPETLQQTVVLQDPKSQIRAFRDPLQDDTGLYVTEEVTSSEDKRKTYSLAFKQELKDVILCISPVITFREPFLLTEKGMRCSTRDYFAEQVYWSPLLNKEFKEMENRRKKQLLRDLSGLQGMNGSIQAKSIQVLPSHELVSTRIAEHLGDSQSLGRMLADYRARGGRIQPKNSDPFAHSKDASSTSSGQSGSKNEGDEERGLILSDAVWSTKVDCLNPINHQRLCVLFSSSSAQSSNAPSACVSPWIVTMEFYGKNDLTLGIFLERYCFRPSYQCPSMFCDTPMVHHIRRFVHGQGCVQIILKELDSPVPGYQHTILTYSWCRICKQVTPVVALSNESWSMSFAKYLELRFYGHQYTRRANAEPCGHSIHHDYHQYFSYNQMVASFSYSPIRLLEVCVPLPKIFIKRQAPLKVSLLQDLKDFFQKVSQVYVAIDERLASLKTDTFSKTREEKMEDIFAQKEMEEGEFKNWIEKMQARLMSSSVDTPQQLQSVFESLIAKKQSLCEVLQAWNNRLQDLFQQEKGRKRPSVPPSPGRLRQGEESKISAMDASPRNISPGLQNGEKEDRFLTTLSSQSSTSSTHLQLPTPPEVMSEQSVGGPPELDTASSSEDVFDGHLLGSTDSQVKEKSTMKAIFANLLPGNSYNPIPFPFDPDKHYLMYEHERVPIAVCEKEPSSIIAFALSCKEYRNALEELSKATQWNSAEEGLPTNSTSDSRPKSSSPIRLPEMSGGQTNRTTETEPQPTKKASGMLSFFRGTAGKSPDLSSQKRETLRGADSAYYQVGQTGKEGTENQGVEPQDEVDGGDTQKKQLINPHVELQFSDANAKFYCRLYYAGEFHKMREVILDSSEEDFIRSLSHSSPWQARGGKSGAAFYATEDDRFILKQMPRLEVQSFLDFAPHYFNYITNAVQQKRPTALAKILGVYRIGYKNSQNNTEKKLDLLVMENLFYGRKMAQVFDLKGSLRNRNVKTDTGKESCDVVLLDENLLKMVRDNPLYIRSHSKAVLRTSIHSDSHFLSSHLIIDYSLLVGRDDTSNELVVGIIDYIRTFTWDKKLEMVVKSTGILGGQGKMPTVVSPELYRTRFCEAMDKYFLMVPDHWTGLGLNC
Cyclin-dependent kinase 10, sequence (Q15131 whole entry, the tested form may be a part): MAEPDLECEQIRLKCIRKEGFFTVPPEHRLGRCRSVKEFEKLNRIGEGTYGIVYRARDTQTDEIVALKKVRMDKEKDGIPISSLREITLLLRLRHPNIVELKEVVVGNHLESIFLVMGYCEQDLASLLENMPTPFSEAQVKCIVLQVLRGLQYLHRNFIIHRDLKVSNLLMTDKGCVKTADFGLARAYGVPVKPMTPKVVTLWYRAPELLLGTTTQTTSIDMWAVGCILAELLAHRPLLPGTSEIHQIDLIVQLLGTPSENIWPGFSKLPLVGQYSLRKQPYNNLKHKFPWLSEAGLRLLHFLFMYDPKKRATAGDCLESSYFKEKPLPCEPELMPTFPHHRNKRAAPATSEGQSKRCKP

Turning to `CCOc1cc(N2CCC(O)CC2)ccc1Nc1ncc2c(n1)N(C)c1ccccc1C(=O)N2C`, the IC50 (on AMPK alpha1/alpha2; in test [1]; in [2]; in [3]; in test [4]; in [5]) was greater than 50 µM each time. Further, the IC50 (in [6]; at Insulin receptor; in test [9]; in [10]) was greater than 50 µM in each case. Further, the inhibition is 12% in [7], 9.1% in test [8], -7.7% in test [11] and 28% in test [12]. Moreover, the inhibition entry in test [13] is “inactive”.
